How the values were obtained:
Type in all cases: functional
[1] = test system: NCI-H322M; assay: Growth inhibition of human NCI-H322M cells after 48 hrs by sulforhodamine B assay; details: for TGI: read-out: pTGI (converted)
[2] = test system: COLO 205; assay: Growth inhibition of human COLO205 cells after 48 hrs by sulforhodamine B assay; details: COLO 205, 48 h; for TGI: read-out: pTGI (converted)
[3] = test system: SNB-75; assay: Growth inhibition of human SNB75 cells after 48 hrs by sulforhodamine B assay; details: SNB-75, 48 h; for TGI: read-out: pTGI (converted)
[4] = test system: HL-60(TB); assay: Growth inhibition of human HL-60(TB) cells after 48 hrs by sulforhodamine B assay; details: HL-60, 48 h; for CC50: read-out: pLC50 (the source's name) (converted); for TGI: read-out: pTGI (converted)
Summary of the method: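 Run in the NCI 60 cell-line screen as the full 5-dose assay that follows initial single-dose testing; GI50 is read from the dose series.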

[5] = test system: A549; assay: Growth inhibition of human A549 cells after 48 hrs by sulforhodamine B assay; details: A549, 48 h; for TGI: read-out: pTGI (converted)
[6] = test system: EKVX; assay: Growth inhibition of human EKVX cells after 48 hrs by sulforhodamine B assay; details: for TGI: read-out: pTGI (converted)
[7] = test system: HCT-116; assay: Growth inhibition of human HCT116 cells after 48 hrs by sulforhodamine B assay; details: HCT-116, 48 h; for TGI: read-out: pTGI (converted)
[8] = test system: NCI-H460; assay: Growth inhibition of human NCI-H460 cells after 48 hrs by sulforhodamine B assay; details: NCI-H460, 48 h; for TGI: read-out: pTGI (converted)
[9] = test system: NCI-H522; assay: Growth inhibition of human NCI-H522 cells after 48 hrs by sulforhodamine B assay; details: NCI-H522, 48 h; for TGI: read-out: pTGI (converted)
[10] = test system: KM12; assay: Growth inhibition of human KM12 cells after 48 hrs by sulforhodamine B assay; details: KM12, 48 h; for TGI: read-out: pTGI (converted)
[11] = test system: HCT-15; assay: Growth inhibition of human HCT15 cells after 48 hrs by sulforhodamine B assay; details: HCT-15, 48 h; for TGI: read-out: pTGI (converted)
[12] = Growth inhibition of human Hs 578T cells after 48 hrs by sulforhodamine B assay; details: for CC50: read-out: pLC50 (the source's name) (converted); for TGI: read-out: pTGI (converted)
[13] = test system: BT-549; assay: Growth inhibition of human BT549 cells after 48 hrs by sulforhodamine B assay; details: BT-549, 48 h; for TGI: read-out: pTGI (converted)
[14] = test system: HOP-62; assay: Growth inhibition of human HOP62 cells after 48 hrs by sulforhodamine B assay; details: HOP-62, 48 h; for TGI: read-out: pTGI (converted)
[15] = test system: RXF 393; assay: Growth inhibition of human RXF393 cells after 48 hrs by sulforhodamine B assay; details: RXF 393, 48 h; for TGI: read-out: pTGI (converted)
[16] = test system: SF-295; assay: Growth inhibition of human SF295 cells after 48 hrs by sulforhodamine B assay; details: SF-295, 48 h; for TGI: read-out: pTGI (converted)
[17] = test system: ACHN; assay: Growth inhibition of human ACHN cells after 48 hrs by sulforhodamine B assay; details: for TGI: read-out: pTGI (converted)
[18] = test system: SK-OV-3; assay: Growth inhibition of human SKOV3 cells after 48 hrs by sulforhodamine B assay; details: SK-OV-3, 48 h; for TGI: read-out: pTGI (converted)
[19] = test system: OVCAR-5; assay: Growth inhibition of human OVCAR5 cells after 48 hrs by sulforhodamine B assay; details: OVCAR-5, 48 h; for TGI: read-out: pTGI (converted)
[20] = test system: HCC 2998; assay: Growth inhibition of human HCC2998 cells after 48 hrs by sulforhodamine B assay; details: HCC 2998, 48 h; for TGI: read-out: pTGI (converted)
[21] = test system: UO-31; assay: Growth inhibition of human UO31 cells after 48 hrs by sulforhodamine B assay; details: UO-31, 48 h; for TGI: read-out: pTGI (converted)
[22] = test system: SK-MEL-28; assay: Growth inhibition of human SK-MEL-28 cells after 48 hrs by sulforhodamine B assay; details: SK-MEL-28, 48 h; for CC50: read-out: pLC50 (the source's name) (converted); for TGI: read-out: pTGI (converted)
[23] = test system: U-251; assay: Growth inhibition of human U251 cells after 48 hrs by sulforhodamine B assay; details: U-251, 48 h; for TGI: read-out: pTGI (converted)
[24] = test system: CCRF-CEM; assay: Growth inhibition of human CCRF-CEM cells after 48 hrs by sulforhodamine B assay; details: for TGI: read-out: pTGI (converted)
[25] = test system: RPMI-8226; assay: Growth inhibition of human RPMI8226 cells after 48 hrs by sulforhodamine B assay; details: RPMI-8226, 48 h; for TGI: read-out: pTGI (converted)
[26] = test system: NCI-H226; assay: Growth inhibition of human NCI-H226 cells after 48 hrs by sulforhodamine B assay; details: NCI-H226, 48 h; for TGI: read-out: pTGI (converted)
[27] = test system: NCI-H23; assay: Growth inhibition of human NCI-H23 cells after 48 hrs by sulforhodamine B assay; details: NCI-H23, 48 h; for TGI: read-out: pTGI (converted)
[28] = test system: SF-268; assay: Growth inhibition of human SF268 cells after 48 hrs by sulforhodamine B assay; details: SF-268, 48 h; for TGI: read-out: pTGI (converted)
[29] = test system: K562; assay: Growth inhibition of human K562 cells after 48 hrs by sulforhodamine B assay; details: K562, 48 h; for TGI: read-out: pTGI (converted)
[30] = test system: T47D; assay: Growth inhibition of human T47D cells after 48 hrs by sulforhodamine B assay; details: for TGI: read-out: pTGI (converted)
[31] = test system: SW-620; assay: Growth inhibition of human SW620 cells after 48 hrs by sulforhodamine B assay; details: SW-620, 48 h; for TGI: read-out: pTGI (converted)
[32] = test system: PC-3; assay: Growth inhibition of human PC3 cells after 48 hrs by sulforhodamine B assay; details: PC-3, 48 h; for CC50: read-out: pLC50 (the source's name) (converted); for TGI: read-out: pTGI (converted)

## COc1cc(/C=C/c2ccc3c(c2)C[C@@H]2C(C)(C)[C@H](O)CC[C@@]2(C)O3)cc(O)c1C/C=C(\C)CCC=C(C)C
[1]
  GI50: 26.3 µM
  LC50: > 100 µM
  TGI: 87.1 µM
[2]
  GI50: 3.63 µM
  LC50: 49 µM
  TGI: 11 µM
[3]
  GI50: 5.37 µM
  LC50: > 100 µM
  TGI: 42.7 µM
[4]
  GI50: 13.8 µM
  CC50: > 100 µM
  TGI: 57.5 µM
[5]
  LC50: > 100 µM
  TGI: 39.8 µM
[5]; read-out: GI50
  GI50: 13.2 µM
[5]; read-out: pGI50 (converted)
  GI50: 13.2 µM
[6]
  GI50: 14.5 µM
  LC50 (50% lethal concentration): > 100 µM
  TGI: 57.5 µM
[7]
  GI50: 7.76 µM
  LC50: 45.7 µM
  TGI: 20.4 µM
[8]
  GI50: 7.41 µM
  LC50 (concentration killing 50% of cells): 55 µM
  TGI: 21.9 µM
[9]
  GI50: 17.8 µM
  LC50: 66.1 µM
  TGI: 33.9 µM
[10]
  GI50: 2.63 µM
  LC50: 21.9 µM
  TGI: 6.46 µM
[11]
  GI50: 6.31 µM
  LC50: 58.9 µM
  TGI: 20.9 µM
[12]
  GI50: 8.71 µM
  CC50: > 100 µM
  TGI: 93.3 µM
[13]
  GI50: 5.01 µM
  LC50: 49 µM
  TGI: 17.8 µM
[14]
  GI50: 6.17 µM
  LC50: 52.5 µM
  TGI: 20 µM
[15]
  GI50: 1.29 µM
  LC50 (50% lethal concentration): 6.61 µM
  TGI: 2.88 µM
[16]
  LC50: 38.9 µM
  TGI: 5.89 µM
[16]; read-out: GI50
  GI50: 1.66 µM
[16]; read-out: pGI50 (converted)
  GI50: 1.66 µM
[17]
  GI50: 20 µM
  LC50: > 100 µM
  TGI: 46.8 µM
[18]
  GI50: 22.9 µM
  LC50: > 100 µM
  TGI: > 100 µM
[19]
  GI50: 27.5 µM
  LC50: > 100 µM
  TGI: 79.4 µM
[20]
  GI50: 15.8 µM
  LC50: 85.1 µM
  TGI: 37.2 µM
[21]
  GI50: 5.01 µM
  LC50: 64.6 µM
  TGI: 20 µM
[22]
  GI50: 16.2 µM
  CC50: 69.2 µM
  TGI: 33.1 µM
[23]
  GI50: 5.62 µM
  LC50: 63.1 µM
  TGI: 22.4 µM
[24]
  GI50: 8.32 µM
  LC50: > 100 µM
  TGI: > 100 µM
[25]
  GI50: 3.09 µM
  LC50: > 100 µM
  TGI: 14.5 µM
[26]
  GI50: 22.9 µM
  LC50: > 100 µM
  TGI: 56.2 µM
[27]
  GI50: 15.1 µM
  LC50: 60.3 µM
  TGI: 30.2 µM
[28]
  GI50: 14.8 µM
  LC50: 81.3 µM
  TGI: 34.7 µM
[29]
  GI50: 5.5 µM
  LC50: > 100 µM
  TGI: 33.9 µM
[30]
  GI50: 20.9 µM
  LC50: > 100 µM
  TGI: 58.9 µM
[31]
  GI50: 11.7 µM
  LC50: 53.7 µM
  TGI: 25.1 µM
[32]
  GI50: 8.51 µM
  CC50: > 100 µM
  TGI: 56.2 µM

## COCOc1cc(/C=C/c2cc(CO)c3c(c2)C[C@@H]2C(C)(C)[C@H](O)CC[C@@]2(C)O3)cc(OC)c1C/C=C(\C)CCC=C(C)C
[1]
  GI50: 22.4 µM
  LC50: > 100 µM
  TGI: 91.2 µM
[2]
  GI50: 3.55 µM
  LC50: 66.1 µM
  TGI: 14.1 µM
[3]
  GI50: 0.263 µM
  LC50: > 100 µM
  TGI: 14.8 µM
[4]
  GI50: 0.661 µM
  CC50: > 100 µM
  TGI: 33.9 µM
[5]
  LC50: > 100 µM
  TGI: 26.9 µM
[5]; read-out: GI50
  GI50: 1.41 µM
[5]; read-out: pGI50 (converted)
  GI50: 0.977 µM
[6]
  GI50: 4.47 µM
  LC50 (50% lethal concentration): > 100 µM
  TGI: 83.2 µM
[7]
  GI50: 3.47 µM
  LC50: 45.7 µM
  TGI: 18.2 µM
[8]
  GI50: 0.871 µM
  LC50 (concentration killing 50% of cells): > 100 µM
  TGI: > 100 µM
[9]
  GI50: 10.5 µM
  LC50: 77.6 µM
  TGI: 28.2 µM
[10]
  GI50: 4.27 µM
  LC50: 57.5 µM
  TGI: 21.4 µM
[11]
  GI50: 1.35 µM
  LC50: 81.3 µM
  TGI: 10.2 µM
[12]
  GI50: 0.55 µM
  CC50: > 100 µM
  TGI: > 100 µM
[13]
  GI50: 1.38 µM
  LC50: 50.1 µM
  TGI: 17.8 µM
[14]
  GI50: 0.537 µM
  LC50: 64.6 µM
  TGI: 11 µM
[15]
  GI50: 0.0661 µM
  LC50 (50% lethal concentration): 2.69 µM
  TGI: 0.355 µM
[16]
  LC50: 33.9 µM
  TGI: 0.501 µM
[16]; read-out: GI50
  GI50: 0.15 µM
[16]; read-out: pGI50 (converted)
  GI50: 0.151 µM
[17]
  GI50: 2.24 µM
  LC50: > 100 µM
  TGI: 50.1 µM
[18]
  GI50: 19.5 µM
  LC50: > 100 µM
  TGI: 81.3 µM
[19]
  GI50: 6.61 µM
  LC50: > 100 µM
  TGI: 41.7 µM
[20]
  GI50: 10.7 µM
  LC50: 70.8 µM
  TGI: 27.5 µM
[21]
  GI50: 0.501 µM
  LC50: 93.3 µM
  TGI: 15.1 µM
[22]
  GI50: 1.2 µM
  CC50: > 100 µM
  TGI: 30.9 µM
[23]
  GI50: 0.275 µM
  LC50: 53.7 µM
  TGI: 15.5 µM
[24]
  GI50: 1.02 µM
  LC50: > 100 µM
  TGI: > 100 µM
[25]
  GI50: 0.479 µM
  LC50: > 100 µM
  TGI: > 100 µM
[26]
  GI50: 14.5 µM
  LC50: 64.6 µM
  TGI: 30.2 µM
[27]
  GI50: 4.17 µM
  LC50: 74.1 µM
  TGI: 24.5 µM
[28]
  GI50: 4.07 µM
  LC50: 55 µM
  TGI: 20.9 µM
[29]
  GI50: 2.51 µM
  LC50: > 100 µM
  TGI: 28.8 µM
[30]
  GI50: 11.5 µM
  LC50: > 100 µM
  TGI: 49 µM
[31]
  GI50: 1.95 µM
  LC50: 67.6 µM
  TGI: 13.5 µM
[32]
  GI50: 0.912 µM
  CC50: > 100 µM
  TGI: > 100 µM

— ChEMBL document CHEMBL1926642, “Relevance of the C-5 position to schweinfurthin induced cytotoxicity” (2011)
